Reference: ChEMBL document CHEMBL2311323, “Synthesis and biological evaluation of N-alkyl-N-(4-methoxyphenyl)pyridin-2-amines as a new class of tubulin polymerization inhibitors” (Bioorg Med Chem, 2013)

Assays:
DU-145 [1] = test: Growth inhibition of human DU145 cells by SRB assay; assay type: functional
Summary of the method: (§1)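 Sulforhodamine B staining of human tumor cell lines: A-549 lung carcinoma, KB nasopharyngeal epidermoid carcinoma, P-gp-expressing vincristine-resistant KB (KBVIN) and DU145 prostate cancer. GI50 is the molar concentration giving 50% growth inhibition, reported as mean ± SD from at least triplicate runs.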

[2] = Growth inhibition of human KBVIN cells by SRB assay; assay type: functional; summary of the method: as §1
KB [3] = test: Growth inhibition of human KB cells by SRB assay; assay type: functional; summary of the method: as §1
A549 [4] = test: Growth inhibition of human A549 cells by SRB assay; assay type: functional; summary of the method: as §1
Tubulin (Homo sapiens) = Tubulin (Homo sapiens) (UniProt P68371+Q9H4B7+P0DPH7+P68366+Q13509+Q71U36+P04350+Q3ZCM7+P07437+P68363+Q9BQE3+Q6PEY2+Q13885+Q9BVA1+Q9BUF5); test: Inhibition of [3H]colchicine binding to tubulin (unknown origin) at 5 uM incubated for 10 mins at 37 degC; assay type: protein-complex assay
Tubulin = test: Inhibition of tubulin assembly (unknown origin) pre-incubated with compound for 15 mins before GTP addition measured after 20 mins at 30 degC post GTP addition by turbidimetry; assay type: protein-complex assay, Homo sapiens
Summary of the method: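 Turbidity at 350 nm. Tubulin at 1.0 mg/mL (10 µM) was preincubated with varying compound concentrations for 15 min at 30 °C without GTP. Samples were chilled on ice and 0.4 mM GTP added, then moved to 0 °C cuvettes. After a rapid jump to 30 °C, assembly was followed for 20 min. IC50 is the concentration halving the turbidity increase relative to control.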

DU-145 [5] = test: Growth inhibition of human DU145 cells at 20 ug/mL by SRB assay; assay type: functional; conditions: read-out: GI; summary of the method: as §1
[6] = Growth inhibition of human KBVIN cells at 20 ug/mL by SRB assay; assay type: functional; conditions: read-out: GI; summary of the method: as §1
KB [7] = test: Growth inhibition of human KB cells at 20 ug/mL by SRB assay; assay type: functional; conditions: read-out: GI; summary of the method: as §1
A549 [8] = test: Growth inhibition of human A549 cells at 20 ug/mL by SRB assay; assay type: functional; conditions: read-out: GI; summary of the method: as §1

Compound	GI50 (DU-145 [1]) [nM]	GI50 (KB [3]) [nM]	GI50 (A549 [4]) [nM]	inhibition (Tubulin (Homo sapiens)) [%]	IC50 (Tubulin) [nM]	GI50 [2] [nM]	inhibition of growth at 20 µg/mL (DU-145 [5]) [%]	inhibition of growth at 20 µg/mL [6] [%]	inhibition of growth at 20 µg/mL (KB [7]) [%]	inhibition of growth at 20 µg/mL (A549 [8]) [%]
COc1ccc(N(C)c2nc(C(F)(F)F)ccc2C#N)cc1	10700	15300	7210			7910				
COc1ccc(N(C)c2nc(C(F)(F)F)ccc2C(=O)OC(C)C)cc1							< 50	< 50	< 50	< 50
COc1ccc(N(C)c2nc(C(F)(F)F)ccc2-c2nnn[nH]2)cc1							< 50	< 50	< 50	< 50
COc1ccc(N(C)c2nc(C)ccc2[N+](=O)[O-])cc1	3350	2920	4420			4190				
COc1ccc(N(c2nc(Cl)ccc2[N+](=O)[O-])C2CCCC2)cc1							< 50	< 50	< 50	< 50
COc1ccc(N(C(C)=O)c2nc(Cl)ccc2[N+](=O)[O-])cc1	11200	14300	11800			13900				
CNC(=O)c1ccc(Cl)nc1N(C)c1ccc(OC)cc1							< 50	< 50	< 50	< 50
COc1ccc(N(C)c2nc(OC)ccc2[N+](=O)[O-])cc1	2700	3310	3270			2830				
COC(=O)c1ccc(C(F)(F)F)nc1N(C)c1ccc(OC)cc1	250	410	350	82	1700	190				
COc1ccc(N(C)c2nc(Cl)ccc2[N+](=O)[O-])cc1OC	15000	16000	18400			16500				
COc1ccc(N(C)c2nc(C(F)(F)F)ccc2C(=O)O)cc1							< 50	< 50	< 50	< 50
COc1ccc(N(C)c2nc(C(F)(F)F)ccc2CO)cc1	1710	1920	2130			1750				
COc1ccc(N(C)c2nc(Cl)ccc2C(=O)O)cc1							< 50	< 50	< 50	< 50
COc1cc(N(C)c2nc(Cl)ccc2[N+](=O)[O-])cc(OC)c1OC							< 50	< 50	< 50	< 50
COC(=O)c1ccc(N(C)c2nc(Cl)ccc2[N+](=O)[O-])cc1	2220	2890	3000			2870				
CN(c1ccc(OC(F)(F)F)cc1)c1nc(Cl)ccc1[N+](=O)[O-]							< 50	< 50	< 50	< 50
CN(c1ccc(C#N)cc1)c1nc(Cl)ccc1[N+](=O)[O-]	21400	22100	24000			27000				
CNC(=O)c1ccc(C(F)(F)F)nc1N(C)c1ccc(OC)cc1							< 50	< 50	< 50	< 50
C=CCN(c1ccc(OC)cc1)c1nc(Cl)ccc1[N+](=O)[O-]	2690	2610	3330			3150				

Further molecules by falling GI50 (DU-145 [1]), results first:

GI50 (DU-145 [1]) [nM]	GI50 (KB [3]) [nM]	GI50 (A549 [4]) [nM]	inhibition (Tubulin (Homo sapiens)) [%]	IC50 (Tubulin) [nM]	Compound	GI50 [2] [nM]	inhibition of growth at 20 µg/mL (DU-145 [5]) [%]	inhibition of growth at 20 µg/mL [6] [%]	inhibition of growth at 20 µg/mL (KB [7]) [%]	inhibition of growth at 20 µg/mL (A549 [8]) [%]
20400	22100	20400			COc1ccc(N(C)c2nc(Cl)ccc2C#N)cc1	18100				
17800	14500	22000			COc1ccc(N(C)c2nc(Cl)ccc2C(=O)OC(C)C)cc1	17300				
4450	4530	4500			CNc1ccc([N+](=O)[O-])c(N(C)c2ccc(OC)cc2)n1	9630				
2450	4010	3150			COC(=O)c1ccc(OC)nc1N(C)c1ccc(OC)cc1	4020				
1960	2260	3250			COc1ccc(N(C)c2nc(Cl)ccc2CO)cc1	2120				
1670	1360	3430			CNc1ccc(C(=O)OC)c(N(C)c2ccc(OC)cc2)n1	920				
1550	1780	2200			COc1ccc(N(C)c2nc(Cl)ccc2[N+](=O)[O-])cc1	1860				
1430	1800	1810			CCOC(=O)c1ccc(Cl)nc1N(C)c1ccc(OC)cc1	1430				
1300	1520	1460			CCOC(=O)c1ccc(C(F)(F)F)nc1N(C)c1ccc(OC)cc1	1300				
1290	1640	1200			COCc1ccc(C(F)(F)F)nc1N(C)c1ccc(OC)cc1	1430				
1160	1470	1820			COc1ccc(N(C)c2nc(C(F)(F)F)ccc2-c2nnnn2C)cc1	1260				
250	330	300	88	1500	COCc1ccc(Cl)nc1N(C)c1ccc(OC)cc1	200				
210	260	230	80	1400	COC(=O)c1ccc(Cl)nc1N(C)c1ccc(OC)cc1	200				
6.5	7.77	8.18			CC(=O)O[C@H]1C(=O)[C@@]2(C)[C@H]([C@H](OC(=O)c3ccccc3)[C@]3(O)C[C@H](OC(=O)[C@H](O)[C@@H](NC(=O)c4ccccc4)c4ccccc4)C(C)=C1C3(C)C)[C@]1(OC(C)=O)CO[C@@H]1C[C@@H]2O [PACLITAXEL]	1800				
